Reference: ChEMBL document CHEMBL4814076, “Discovery of a Potent and Selective Covalent Inhibitor of Bruton's Tyrosine Kinase with Oral Anti-Inflammatory Activity” (ACS Med Chem Lett, 2021)
Active and inactive are the calls of the source. No cut-off for these calls is given here.

Columns and labels:
[1] = molecular target: Receptor tyrosine-protein kinase erbB-4 (Homo sapiens, UniProt Q15303); assay: Inhibition of recombinant human ERBB4 (706 to 991 residues) using poly(Glu, Tyr) 4:1 as substrate incubated for 40 mins in presence of [gamma33P]ATP by scintillation counting method
Chain of Receptor tyrosine-protein kinase erbB-4 (Q15303 whole entry, the tested form may be a part): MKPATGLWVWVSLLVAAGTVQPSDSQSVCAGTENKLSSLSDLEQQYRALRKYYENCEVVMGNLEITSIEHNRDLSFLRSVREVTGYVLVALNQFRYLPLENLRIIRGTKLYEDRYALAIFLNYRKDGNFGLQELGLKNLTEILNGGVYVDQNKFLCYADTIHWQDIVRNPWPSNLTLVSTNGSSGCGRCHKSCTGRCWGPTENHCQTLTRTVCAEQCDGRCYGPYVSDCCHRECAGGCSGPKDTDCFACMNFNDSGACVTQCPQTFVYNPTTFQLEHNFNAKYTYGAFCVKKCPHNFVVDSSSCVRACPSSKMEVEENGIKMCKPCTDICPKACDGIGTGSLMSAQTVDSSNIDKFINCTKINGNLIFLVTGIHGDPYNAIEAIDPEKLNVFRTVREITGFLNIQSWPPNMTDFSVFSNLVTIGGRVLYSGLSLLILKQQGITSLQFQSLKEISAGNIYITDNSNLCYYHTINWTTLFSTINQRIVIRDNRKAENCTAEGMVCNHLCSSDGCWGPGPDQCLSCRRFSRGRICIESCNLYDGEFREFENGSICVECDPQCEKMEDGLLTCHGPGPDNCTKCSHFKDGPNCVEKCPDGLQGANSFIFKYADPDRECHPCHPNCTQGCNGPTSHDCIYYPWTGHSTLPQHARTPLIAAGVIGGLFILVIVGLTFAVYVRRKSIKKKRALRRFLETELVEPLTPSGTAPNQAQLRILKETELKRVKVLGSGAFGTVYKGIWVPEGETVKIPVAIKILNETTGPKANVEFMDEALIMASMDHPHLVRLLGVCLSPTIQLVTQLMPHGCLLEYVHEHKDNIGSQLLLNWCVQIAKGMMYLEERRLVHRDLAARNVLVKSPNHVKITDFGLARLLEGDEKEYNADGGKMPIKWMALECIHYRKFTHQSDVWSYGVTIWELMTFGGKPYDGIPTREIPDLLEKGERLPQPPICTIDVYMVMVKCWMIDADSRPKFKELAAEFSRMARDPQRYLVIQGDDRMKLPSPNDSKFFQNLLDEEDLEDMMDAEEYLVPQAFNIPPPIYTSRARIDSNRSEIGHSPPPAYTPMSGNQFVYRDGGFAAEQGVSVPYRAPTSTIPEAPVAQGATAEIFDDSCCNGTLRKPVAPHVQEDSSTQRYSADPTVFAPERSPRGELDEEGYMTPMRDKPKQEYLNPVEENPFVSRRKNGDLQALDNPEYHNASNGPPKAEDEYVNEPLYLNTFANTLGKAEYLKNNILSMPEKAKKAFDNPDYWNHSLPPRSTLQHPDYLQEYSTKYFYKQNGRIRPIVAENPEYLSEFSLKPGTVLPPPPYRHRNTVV

[2] = Oral bioavailability in Beagle dog at 2.5 mg/kg measured upto 24 hrs by LC-MS/MS analysis; type: ADME, organism-based, Canis lupus familiaris; settings: in vivo
In short: (§1)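 Rats (nonfasted; IV 1 mg/kg, PO 5 mg/kg) and dogs (fasted; IV 0.5 mg/kg, PO 2.5 mg/kg) dosed from 20% hydroxypropyl-β-cyclodextrin solution.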

[3] = system: Rattus norvegicus; assay: Antiinflammatory activity in po dosed Wistar rat model of type-2 collagen/incomplete freund's adjuvant-induced arthritis assessed as reduction in paw inflammation administered once daily on day 9 post type-2 collagen/incomplete freund's adjuvant stimulation and treated until day 16; type: functional, organism-based; settings: dose 1-30 mg/kg, time 8.0 day
In short: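 Arthritis induced in female Wistar rats by collagen injection on day 0 and day 7. Compound given orally once daily from day 9 through day 16. Hind paw inflammation scored. Anti-TNFα comparator dosed at 10 mg/kg every other day.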

[4] = molecular target: T1, Tyrosine-protein kinase BTK (Homo sapiens, UniProt Q06187); assay: Inhibition of BTK in human whole blood assessed as inhibition of IgM-induced B-cell activation; type: tissue-based
T1 sequence (Q06187 whole entry): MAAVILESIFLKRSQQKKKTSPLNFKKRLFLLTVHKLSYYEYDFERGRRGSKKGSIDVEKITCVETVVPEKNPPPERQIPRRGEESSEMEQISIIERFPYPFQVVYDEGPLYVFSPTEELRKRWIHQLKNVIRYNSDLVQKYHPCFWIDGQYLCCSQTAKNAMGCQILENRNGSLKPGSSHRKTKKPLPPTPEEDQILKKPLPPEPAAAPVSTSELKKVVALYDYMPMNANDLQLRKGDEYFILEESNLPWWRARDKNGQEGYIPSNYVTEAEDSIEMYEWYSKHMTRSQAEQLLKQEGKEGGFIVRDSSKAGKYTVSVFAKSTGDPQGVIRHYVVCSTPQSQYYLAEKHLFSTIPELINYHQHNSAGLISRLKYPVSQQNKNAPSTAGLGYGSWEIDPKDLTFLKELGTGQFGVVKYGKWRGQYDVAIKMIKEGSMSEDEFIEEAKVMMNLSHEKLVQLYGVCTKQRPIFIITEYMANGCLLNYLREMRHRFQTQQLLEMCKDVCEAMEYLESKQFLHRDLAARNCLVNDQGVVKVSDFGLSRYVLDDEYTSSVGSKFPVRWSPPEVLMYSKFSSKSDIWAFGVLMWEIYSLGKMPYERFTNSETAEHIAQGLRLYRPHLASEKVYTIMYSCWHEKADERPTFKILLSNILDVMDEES

[5] = Volume of distribution at steady state in Sprague-Dawley rat at 5 mg/kg, po or 1 mg/kg, iv measured upto 24 hrs by LC-MS/MS analysis; type: ADME, organism-based; settings: in vivo, read-out: Vdss; in short: as §1
[6] = Tmax in Beagle dog at 2.5 mg/kg, po measured upto 24 hrs by LC-MS/MS analysis; type: ADME, organism-based, Canis lupus familiaris; settings: in vivo; in short: as §1
[7] = molecular target: Serine/threonine-protein kinase B-raf (Homo sapiens, UniProt P15056); assay: Inhibition of recombinant human B-RAF (416 to end residues) using myelin basic protein as substrate incubated for 40 mins in presence of [gamma33P]ATP by scintillation counting method
Chain of Serine/threonine-protein kinase B-raf (P15056 whole entry): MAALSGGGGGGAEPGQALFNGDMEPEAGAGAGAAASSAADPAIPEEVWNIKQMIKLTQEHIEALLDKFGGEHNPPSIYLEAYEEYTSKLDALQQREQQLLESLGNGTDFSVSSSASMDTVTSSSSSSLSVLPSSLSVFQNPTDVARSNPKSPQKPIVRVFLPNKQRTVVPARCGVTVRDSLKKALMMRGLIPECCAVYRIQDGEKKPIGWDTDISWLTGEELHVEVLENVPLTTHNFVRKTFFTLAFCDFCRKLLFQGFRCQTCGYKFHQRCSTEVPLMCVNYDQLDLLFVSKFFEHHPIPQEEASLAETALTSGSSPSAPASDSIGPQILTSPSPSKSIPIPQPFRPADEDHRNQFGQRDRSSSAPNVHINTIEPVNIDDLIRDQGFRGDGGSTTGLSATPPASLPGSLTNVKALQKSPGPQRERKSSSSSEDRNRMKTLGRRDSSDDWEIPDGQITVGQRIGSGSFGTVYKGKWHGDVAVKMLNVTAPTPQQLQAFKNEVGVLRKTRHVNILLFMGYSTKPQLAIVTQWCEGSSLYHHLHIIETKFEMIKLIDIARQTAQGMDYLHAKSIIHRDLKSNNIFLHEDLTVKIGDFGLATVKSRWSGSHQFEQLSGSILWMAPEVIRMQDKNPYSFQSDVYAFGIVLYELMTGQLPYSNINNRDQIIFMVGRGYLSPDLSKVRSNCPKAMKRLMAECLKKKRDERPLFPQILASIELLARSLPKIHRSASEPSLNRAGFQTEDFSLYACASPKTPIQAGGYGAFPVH

[8] = molecular target: T2, Cytoplasmic tyrosine-protein kinase BMX (Homo sapiens, UniProt P51813); assay: Inhibition of recombinant human full length BMX using poly(Glu, Tyr) 4:1 as substrate incubated for 40 mins in presence of [gamma33P]ATP by scintillation counting method
T2 sequence (P51813 whole entry): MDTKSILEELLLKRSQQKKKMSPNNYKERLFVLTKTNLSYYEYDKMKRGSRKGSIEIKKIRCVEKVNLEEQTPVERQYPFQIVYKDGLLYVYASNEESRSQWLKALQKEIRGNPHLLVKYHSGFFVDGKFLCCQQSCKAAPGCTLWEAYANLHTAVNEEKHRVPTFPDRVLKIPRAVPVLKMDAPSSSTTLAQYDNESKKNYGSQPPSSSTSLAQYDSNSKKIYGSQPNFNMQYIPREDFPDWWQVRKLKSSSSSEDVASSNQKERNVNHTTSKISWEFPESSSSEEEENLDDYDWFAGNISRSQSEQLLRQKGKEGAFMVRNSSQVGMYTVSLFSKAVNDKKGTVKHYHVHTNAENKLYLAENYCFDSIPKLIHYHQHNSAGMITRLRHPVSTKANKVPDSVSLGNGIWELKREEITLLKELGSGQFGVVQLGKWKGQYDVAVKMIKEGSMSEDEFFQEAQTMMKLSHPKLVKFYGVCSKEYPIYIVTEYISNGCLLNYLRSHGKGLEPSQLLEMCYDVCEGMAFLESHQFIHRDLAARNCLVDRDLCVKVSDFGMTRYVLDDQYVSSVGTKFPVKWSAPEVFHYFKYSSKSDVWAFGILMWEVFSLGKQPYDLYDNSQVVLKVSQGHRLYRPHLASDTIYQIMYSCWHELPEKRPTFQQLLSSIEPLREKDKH

[9] = molecular target: T1, Tyrosine-protein kinase BTK; assay: Inhibition of recombinant human BTK using KVEKIGEGTYGVVYK as substrate incubated for 40 mins in presence of [gamma33P]ATP by scintillation counting method
[10] = molecular target: T1, Tyrosine-protein kinase BTK; assay: Irreversible covalent inhibition of recombinant unphosphorylated human GST-tagged BTK kinase domain (389 to 659 residues) expressed in insect cells assessed as protein-compound adduct formation under denaturing conditions by HPLC analysis
In short: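 BTK protein incubated with compound. Adduct mass measured under denaturing and nondenaturing conditions.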

[11] = molecular target: Tyrosine-protein kinase Fgr (Homo sapiens, UniProt P09769); assay: Inhibition of recombinant human FGR (2 to end residues) using poly(Glu, Tyr) 4:1 as substrate incubated for 40 mins in presence of [gamma33P]ATP by scintillation counting method
Chain of Tyrosine-protein kinase Fgr (P09769 whole entry): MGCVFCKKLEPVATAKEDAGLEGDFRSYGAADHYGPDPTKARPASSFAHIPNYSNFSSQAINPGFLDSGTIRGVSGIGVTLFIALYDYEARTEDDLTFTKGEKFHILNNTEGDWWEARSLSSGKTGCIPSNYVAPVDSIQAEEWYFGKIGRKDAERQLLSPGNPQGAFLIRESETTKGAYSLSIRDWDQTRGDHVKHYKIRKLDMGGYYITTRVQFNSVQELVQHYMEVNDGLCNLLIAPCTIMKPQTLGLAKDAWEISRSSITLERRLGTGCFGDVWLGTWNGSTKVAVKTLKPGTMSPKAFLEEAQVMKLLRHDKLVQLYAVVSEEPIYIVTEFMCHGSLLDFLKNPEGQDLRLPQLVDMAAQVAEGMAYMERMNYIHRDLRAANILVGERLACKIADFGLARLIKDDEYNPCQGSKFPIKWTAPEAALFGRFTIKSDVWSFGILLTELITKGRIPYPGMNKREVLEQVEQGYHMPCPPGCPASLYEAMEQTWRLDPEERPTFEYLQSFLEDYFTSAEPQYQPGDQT

[12] = Oral bioavailability in Sprague-Dawley rat at 5 mg/kg measured upto 24 hrs by LC-MS/MS analysis; type: ADME, organism-based; settings: in vivo
[13] = Cmax in Beagle dog at 2.5 mg/kg, po measured upto 24 hrs by LC-MS/MS analysis; type: ADME, organism-based, Canis lupus familiaris; set-up: route oral, dose 2.5 mg/kg, time <=24; settings: in vivo; in short: as §1

IC50 [1]: 377 nM
bioavailability [2]: 68%
IC50 [4]: 84 nM
Vd [5]: 1 L/kg
Tmax [6]: 48 min
IC50 [7]: 7840 nM
IC50 [8]: 129 nM
IC50 [9]: 142 nM
inhibition [10]: Active
IC50 [11]: 4760 nM
bioavailability [12]: 29.7%
Cmax [13]: 1500 nM
SMILES: C=CC(=O)N1CC[C@@H](NC(=O)c2sc3nccc4c3c2NC(=O)N4c2ccc(Oc3ccccc3)cc2C)C1
Activity [3]: Dose-Dependent Effect
